Source: PubChem (The Scripps Research Institute Molecular Screening Center)
Hits are enriched below; roughly 3.2% of the tested compounds scored in any of these assays.
mABHD4 FP: ABHD4 inhibitors, primary screen, biochemical, fluorescence polarization, mouse | 370,000 compounds, 0.54% hits | inhibition, % at 8.92 µM | purified mABHD4, FP-Rh probe fluorescence polarization;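 active means inhibition exceeding the mean over every tested compound plus 3 SD, cut at about 30% in these data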;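 further: 0% = plate median of compound wells and 100% = S159A mutant with DMSO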
Target sequence (Q8VD66 whole entry, looked up): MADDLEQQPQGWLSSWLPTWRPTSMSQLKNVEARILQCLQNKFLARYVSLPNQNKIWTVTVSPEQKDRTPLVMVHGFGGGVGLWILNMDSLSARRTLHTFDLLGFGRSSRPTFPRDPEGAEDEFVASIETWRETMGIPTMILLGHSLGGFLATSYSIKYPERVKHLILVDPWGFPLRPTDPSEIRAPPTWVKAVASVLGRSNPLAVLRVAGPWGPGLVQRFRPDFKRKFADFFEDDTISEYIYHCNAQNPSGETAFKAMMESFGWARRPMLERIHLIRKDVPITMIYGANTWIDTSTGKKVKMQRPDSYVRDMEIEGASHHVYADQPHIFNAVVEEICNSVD
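Assay system: mouse ABHD4 enzyme, wild type / Also added: fluorescent activity-based probe FP-Rh / Doses: single nominal dose of 8.92 µM, 0.89% DMSO final / Timing: 45 min compound pre-incubation plus 60 min probe step, 25 °C / Signal: FP readout, ex 525 nm / em 598 nm / Control set: S159A mutant/DMSO as 100%, compound-well median as 0%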
LEDGF integ inh: blockers of LEDGF/p75-dependent integrase strand transfer – biochemical, TR-FRET, high throughput, primary screen. TR-FRET IN-LEDGF/p75 DNA integration, Eu/Cy5. AID 743269, 2014. HIV-1 integrase (with human LEDGF/p75). 370,000 compounds, 0.64% hits. inhibition, % at 3.7 µM;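 active means inhibition above the screen-wide mean plus 3 SD, cut at about 13% in these data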;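 further: signal is the Cy5 over europium emission ratio at 671 and 618 nm; 0% = plate median of compound wells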
PRMT1 inh: PRMT1 methyltransferase inhibitors, primary screen, biochemical, fluorescence polarization; Protein arginine N-methyltransferase 1 (Homo sapiens), Q99873; inhibition, % at 2.79 µM; recombinant PRMT1, activity-based probe fluorescence polarization; 370,000 compounds, 1.3% hits;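 active means inhibition above about 21% made by adding two undisclosed values, limit read from the data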
Target sequence (Q99873 whole entry, looked up): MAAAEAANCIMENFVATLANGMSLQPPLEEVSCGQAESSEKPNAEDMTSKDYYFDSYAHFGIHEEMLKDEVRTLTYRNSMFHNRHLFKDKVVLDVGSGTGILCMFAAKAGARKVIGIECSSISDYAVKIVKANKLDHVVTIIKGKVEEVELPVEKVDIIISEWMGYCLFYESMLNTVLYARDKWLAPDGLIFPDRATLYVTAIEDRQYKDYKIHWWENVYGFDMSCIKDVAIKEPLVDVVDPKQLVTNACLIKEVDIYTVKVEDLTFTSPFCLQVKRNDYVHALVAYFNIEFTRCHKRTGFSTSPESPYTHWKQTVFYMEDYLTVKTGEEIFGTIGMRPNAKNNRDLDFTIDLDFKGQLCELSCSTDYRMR
HTRA1 inhibitor: HTRA1 serine protease inhibitors, primary screen, biochemical, fluorescence polarization, HTS; AID 504803, 2011; recombinant HTRA1, FP-rhodamine activity-based probe; inhibition, % at 5.96 µM; 340,000 compounds, 0.5% hits; in the data active means inhibition above about 36%;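 further: 0% = enzyme with DMSO and 100% = wells lacking enzyme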
rCAG RNA binder: binders of r(CAG) RNA repeats, primary screen, biochemical, fluorescence | 370,000 compounds, 1.3% hits | inhibition, % at 3 µM | AID 651821, 2012 | r(CAG) RNA repeat, TO-PRO-1 dye displacement fluorescence;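 active means inhibition above the plate cutoff, the mean of all test compounds on that plate plus 3 SD, cut at about 35% in these data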;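 further: 0% = DMSO alone and 100% = 100 µM mitoxantrone as full dye displacement; higher means more dye released from RNA so lower well fluorescence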
DAGLB inh: DAGLB lipase inhibitors, primary screen, biochemical, fluorescence, HTS. Diacylglycerol lipase-beta (Homo sapiens), Q8NCG7. HEK293T DAGLB membrane lysate, EnzChek fluorogenic substrate. inhibition, % at 5.17 µM. 340,000 compounds, 0.059% hits; in the data active means inhibition above about 34%;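 further: 0% = enzyme with vehicle and 100% = wells lacking enzyme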
PRMT1 inh conf: PRMT1 methyltransferase inhibitors, confirmation, biochemical, fluorescence polarization, triplicate; shares compounds with PRMT1 inh; recombinant His-PRMT1, activity-based probe fluorescence polarization; inhibition, % at 2.79 µM; 3,300 compounds, 42% hits; AID 687036, 2013;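 active means mean inhibition across replicates above the hit cutoff derived for the earlier primary screen, cut at about 22% in these data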
The depositor's hits bear a star; . = no result given.

SMILES | mABHD4 FP | LEDGF integ inh | PRMT1 inh | HTRA1 inhibitor | rCAG RNA binder | DAGLB inh | PRMT1 inh conf
Cc1cc(N2CCN(C(=O)Oc3ccc(-c4ccccc4)cn3)CC2)c2ccccc2n1 | 11.7 | 6.6 | -3.3 | . | 3.9 | . | .
CCOc1ccc(/C=C\c2nc(O)c([N+](=O)[O-])c(=O)[nH]2)cc1OCC | 1.0 | -2.7 | -1.2 | 3.2 | 3.2 | -0.8 | .
Cc1ccc(N)cc1O | 26.5 | 4.8 | 39.1* | 5.4 | 3.4 | 0.9 | -0.3
Cc1ccc(N(CCC#N)C(=O)CCl)cc1C | 4.9 | -0.2 | -0.7 | 0.9 | 0.3 | -1.2 | .
O=C(CSc1nnc2c(n1)[nH]c1ccccc12)NCc1ccco1 | 0.6 | 3.2 | 11.1 | -4.8 | 4.2 | -0.1 | .
Cc1ccc(S(=O)(=O)Nc2ccc(F)c(F)c2O)cc1 | 12.2 | 0.8 | 0.6 | . | 4.3 | . | .
COC(=O)[C@]12CCCCC=C1N(CCc1ccc(OC)c(OC)c1)C(=O)[C@H](CC(=O)NCCC(C)C)C2 | 1.6 | -3.6 | -0.2 | . | -2.4 | . | .
CC(/C=N/n1c(-c2cccnc2)n[nH]c1=S)=C\c1ccco1 | 4.0 | -1.8 | 1.2 | 5.2 | 5.0 | -0.6 | .
CCOC(=O)C1CCCN(C2CC(=O)N(c3ccc(NC(C)=O)cc3)C2=O)C1 (configuration not stated) | -9.1 | -4.6 | 36.7* | 3.2 | -1.6 | -2.0 | 0.7
COc1ccc2cc(C3CC(c4ccco4)=NN3S(C)(=O)=O)c(Cl)nc2c1 (configuration not stated) | -0.4 | -5.5 | 25.4* | -8.4 | 9.5 | -1.1 | 10.3
Cc1ccc(N2C(=O)C3C4C=CC(CNC(=S)Nc5cccc(Cl)c5)(O4)C3C2=O)cc1 (configuration not stated) | -8.5 | -2.3 | 90.0* | -38.0 | 11.4 | 1.6 | 52.7*
Oc1ccc(C(=S)N2CCN(c3cccc(Cl)c3)CC2)cc1 | -25.1 | -6.7 | 29.4* | -29.4 | 11.1 | -2.6 | 3.1
Nc1ccc(Oc2ccc(N)c([N+](=O)[O-])c2)cc1[N+](=O)[O-] | 3.4 | -1.6 | 9.7 | 5.0 | 4.8 | 20.6 | .
CC(=O)Nc1ccc(SCC(=O)Nc2ccc(Cl)cn2)cc1 | -5.9 | 0.0 | 28.5* | 5.3 | -2.3 | 1.7 | 37.1*
CCC(=O)N/N=C(\C)CC(=O)Nc1cccc([N+](=O)[O-])c1 | -5.6 | 0.5 | -1.4 | 1.9 | 0.9 | -1.0 | .
COc1cc(Cl)ccc1OCc1cc(C(=O)N2CCC(N(C)C)C2)no1 (configuration not stated) | 0.2 | 0.8 | -4.7 | -1.0 | -4.0 | -0.7 | .
CCc1cc(C(=O)Cc2cnn(-c3ccccc3)c2)c(O)cc1O | -19.7 | 5.1 | 0.5 | -24.1 | 8.8 | -3.8 | .
CC(C)N1CCCCC(NC(=O)Cc2ccccc2)C1=O (configuration not stated) | -4.7 | 7.8 | -0.6 | . | 0.0 | . | .
NC(=O)C1CCN(C2CC(=O)N(c3cccc(F)c3)C2=O)CC1 (configuration not stated) | 7.9 | -0.2 | 28.6* | 1.4 | 5.2 | 0.0 | 1.9
Cc1occc1C(=O)NCc1ccccn1 | -0.7 | 1.7 | 3.0 | 0.7 | -0.4 | -0.3 | .
CCn1c(SCC(=O)N(C)c2c(N)n(Cc3ccccc3)c(=O)[nH]c2=O)nc2ccccc21 | 7.5 | 0.9 | 26.6* | -4.7 | -5.9 | 2.0 | 27.0*
O=C(N/N=C/C1CC=CCC1)c1ccc(O)cc1O (configuration not stated) | 8.3 | 0.2 | 0.3 | 10.4 | 1.2 | -3.1 | .
Cn1cccc1C=NNC(=O)c1cc(-c2ccc(Cl)cc2)n[nH]1 | -7.5 | 0.7 | 25.2* | . | 10.1 | . | -6.8
CCOC(=O)/C=C/S(=O)(=O)c1ccc(NC(C)=O)cc1 | 5.9 | 5.1 | 43.8* | 0.3 | -3.1 | -3.1 | 35.1*
Cc1nccn1C[C@@H]1CCc2c(c3ccccc3n2C)C1=O | 1.1 | 0.5 | -3.2 | 4.3 | -0.4 | 4.6 | .
SMILES | mABHD4 FP | LEDGF integ inh | PRMT1 inh | HTRA1 inhibitor | rCAG RNA binder | DAGLB inh | PRMT1 inh conf
Cc1ccc(O)c(NC(=O)C2=CC(c3ccco3)=NS(=O)(=O)N2C)c1 | 5.9 | -1.3 | 97.2* | -4.2 | 6.4 | 3.7 | -0.7
O=c1c2ccccc2sn1-c1ccc(Cl)cc1Cl | 3.4 | -3.5 | 74.5* | -0.2 | -0.1 | 0.1 | 93.6*
O=C(NC(=S)N1CCCCC1CO)c1cccs1 (configuration not stated) | -2.9 | 5.2 | 33.4* | 9.1 | 1.9 | 2.2 | 13.4
Cc1ccc(/C=N/n2c(COc3ccccc3)n[nH]c2=S)s1 | -5.2 | -6.7 | 27.3* | -0.3 | 21.9 | 3.7 | 3.6
COc1cc(C(=O)N2CCC(N3CCCCCC3)CC2)cc(OC)c1OC | 6.3 | 1.4 | 0.6 | 12.6 | 0.1 | 1.5 | .
Cc1ccccc1N1C(=O)CC(N2CCC(C(N)=O)CC2)C1=O (configuration not stated) | 6.2 | 1.5 | 72.7* | -2.8 | -1.3 | 2.4 | -3.5
CC(=O)OCC(=O)Nc1ccc(N=Nc2ccccc2)cc1 | 0.6 | -8.4 | 2.4 | 11.4 | 1.1 | 17.4 | .
COc1ccccc1C(=O)Oc1ccc2c(c1)O/C(=C\c1ccncc1)C2=O | 3.8 | 2.7 | 38.2* | -5.1 | -10.9 | -11.1 | 12.9
COc1cc(/C=N/NC(=O)CCc2n[nH]c(=O)[nH]c2=O)cc(OC)c1OC | 1.3 | -2.9 | 0.4 | 3.6 | 3.0 | -0.6 | .
Cc1ccc(/C=C/C(=O)N2CC(C)CC(C)C2)o1 (configuration not stated) | 1.6 | -0.9 | 40.2* | -4.8 | 2.5 | -0.4 | 18.7
NC(=O)/C=C/C(=O)Nc1ccc(Cl)cc1 | -4.5 | -4.0 | 87.1* | 2.5 | -2.9 | -0.7 | 31.5*
COc1ccc2[nH]c(CN3CCN(CC=C(C)C)C(CCO)C3)c(C)c2c1 (configuration not stated) | 5.2 | -3.5 | -0.1 | 1.5 | -7.8 | -2.3 | .
Cc1cccc(Nc2ncnc(N)c2[N+](=O)[O-])n1 | 1.2 | 0.4 | -2.1 | 2.4 | 0.5 | -2.0 | .
Cc1ccc(CNc2ccc(N3CCOCC3)cc2)cc1 | 18.9 | 7.2 | -1.2 | 34.5 | -0.8 | 4.9 | .
COc1cccc(NC(=O)C2C3C=CC4(O3)C2C(=O)N(CCCN2CCCC(C)C2)C4C(=O)NC2CCCCC2C)c1 (configuration not stated) | 0.7 | 2.4 | -0.7 | 1.6 | -5.6 | 0.9 | .
